From ChEMBL document CHEMBL1143268 (Bioorg Med Chem Lett, 2009)
Converted amounts (≈) assume the structure as drawn.

Assays:
Vaccinia virus [1] = assay: Antiviral activity against Vaccinia virus infected in human foreskin fibroblasts by plaque assay; assay type: functional, organism-based; details: Orthopoxvirus vaccinia
[2] = Solubility in water; assay type: physicochemical
Cowpox virus [3] = assay: Antiviral activity against Cowpox virus infected in human foreskin fibroblasts by plaque assay; assay type: functional, organism-based
HFF = assay: (§1) Cytotoxicity against HFF; assay type: cell-based; details: human, hff
In short: (§2)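 Cytotoxicity scored visually in uninfected human foreskin fibroblasts, reported as the 50% inhibitory concentration.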

Liver = assay: (§3) Metabolic stability in rat liver homogenate; assay type: ADME, tissue-based; details: tissue homogenate
Intestine = assay: (§4) Metabolic stability in rat intestinal homogenate; assay type: ADME, tissue-based; details: tissue homogenate
HeLa [4] = assay: Cellular uptake in human HeLa cells after 45 mins; assay type: ADME, cell-based; details: 0.75 h
In short: (§5)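 Direct uptake measured over 45 min and expressed as nmol/mg, in HeLa cells stably expressing hPEPT1 and in parental HeLa controls. Valacyclovir served as the positive control for hPEPT1 carrier-mediated uptake. Values are means ± SD of three experiments.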

HeLa [5] = assay: Cellular uptake in human HeLa cells expressing human PEPT1 transporter after 45 mins; assay type: ADME, cell-based; details: 0.75 h; in short: as §5
Plasma = assay type: ADME, cell-free; details: rat
[6] = as §3; assay type: ADME, tissue-based; details: liver homogenate
Caco-2 = assay: Permeability from apical to basolateral side in human Caco-2 cells after 21 days relative to vidarabine; assay type: ADME, cell-based; details: caco-2, 504 h
In short: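 Caco-2 monolayers were used 21 days post-seeding, with integrity checked by transepithelial resistance. Basolateral aliquots were taken at set intervals and replaced with HEPES buffer pH 7.4.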

[7] = Permeability from apical to basolateral side in human Caco-2 cells after 21 days; assay type: ADME, cell-based; details: read-out: permeability
In short: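 Caco-2 monolayers were used 21 days post-seeding. Basolateral aliquots were taken at set intervals and replaced with HEPES buffer pH 7.4. Monolayer integrity was checked by transepithelial resistance.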

[8] = Oral bioavailability in human; assay type: ADME, organism-based; details: in vivo
Cowpox virus [9] = assay: Antiviral activity against Cowpox virus infected in HFF by plaque assay in presence of deoxy-coformycin; assay type: functional, organism-based
[10] = Cytotoxicity against HFF in presence of deoxy-coformycin; assay type: cell-based; details: human, HFF cells
In short: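 Cytotoxicity was scored visually in uninfected HFF cells, with 1 μM deoxycoformycin present, and reported as the 50% inhibitory concentration.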

[11] = as §1; assay type: cell-based; details: human, HFF cells; in short: as §2
Vaccinia virus [12] = assay: Antiviral activity against Vaccinia virus infected in HFF by plaque assay in presence of deoxy-coformycin; assay type: functional, organism-based; details: Orthopoxvirus vaccinia
[13] = as §4; assay type: ADME, tissue-based, Intestine; details: intestinal homogenate

| Compound | EC50 (Vaccinia virus [1]) | solubility [2] | EC50 (Cowpox virus [3]) | CC50 (HFF) | t1/2 (Liver) | t1/2 (Intestine) | t1/2 (Plasma) | other results |
| --- | --- | --- | --- | --- | --- | --- | --- | --- |
| Nc1ncnc2c1ncn2[C@@H]1O[C@H](COC(=O)[C@H](N)CC(=O)O)[C@@H](O)[C@@H]1O | 2.5 µM | > 10000 µg/mL | 4 µM | > 100 µM | – | – | – | – |
| CC(C)[C@H](N)C(=O)OC[C@H]1O[C@@H](n2cnc3c(N)ncnc32)[C@@H](O)[C@@H]1O | 4.8 µM | > 10000 µg/mL | 4 µM | – | 1.8 min | 18 min | 7.8 min | Drug uptake (HeLa [4]): 3.9 nmol/mg; Drug uptake (HeLa [5]): 80.3 nmol/mg |
| Nc1ncnc2c1ncn2[C@@H]1O[C@H](COC(=O)[C@@H](N)Cc2ccccc2)[C@@H](O)[C@@H]1O | 1.8 µM | > 10000 µg/mL | 3.5 µM | – | – | 16.2 min | – | half-life [6]: 1.02 min; fold change (FC) (Caco-2): 8.05; Papp A→B [7]: 0.668 ×10⁻⁶ cm/s |
| Nc1ncnc2c1ncn2[C@@H]1O[C@H](COC(=O)[C@H](N)Cc2ccccc2)[C@@H](O)[C@@H]1O | 2.3 µM | > 10000 µg/mL | 4 µM | > 100 µM | 6 min | 35.4 min | – | – |
| CC[C@H](C)[C@@H](N)C(=O)OC[C@H]1O[C@@H](n2cnc3c(N)ncnc32)[C@@H](O)[C@@H]1O | 2.9 µM | > 10000 µg/mL | 3.5 µM | – | 18.6 min | 474 min | 96.6 min | – |
| COC(=O)[C@H](NP(=O)(OC[C@H]1O[C@@H](n2cnc3c(N)ncnc32)[C@@H](O)[C@@H]1O)Oc1ccccc1)C(C)C (some centres not stated) | – | > 10000 µg/mL | – | – | 355 min | 1099 min | 21 min | – |
| CC(C)C[C@@H](N)C(=O)OC[C@H]1O[C@@H](n2cnc3c(N)ncnc32)[C@@H](O)[C@@H]1O | 3 µM | > 10000 µg/mL | 2.5 µM | – | 3.6 min | 2.4 min | – | – |
| CC[C@H](C)[C@H](N)C(=O)OC[C@H]1O[C@@H](n2cnc3c(N)ncnc32)[C@@H](O)[C@@H]1O | 4.5 µM | > 10000 µg/mL | 2.5 µM | > 100 µM | 3.6 min | 34.8 min | 215 min | fold change (FC) (Caco-2): 12.4; Drug uptake (HeLa [4]): 7.5 nmol/mg; Papp A→B [7]: 1.03 ×10⁻⁶ cm/s; Drug uptake (HeLa [5]): 202 nmol/mg |
| Nc1ccn(C[C@@H](CO)OCP(=O)(O)O)c(=O)n1.O.O [CIDOFOVIR] | – | – | – | – | – | – | – | bioavailability [8]: 2% |
| CC(C)[C@H](N)C(=O)OCCOCn1cnc2c(=O)[nH]c(N)nc21 [VALACYCLOVIR] | – | – | – | – | – | – | – | Drug uptake (HeLa [4]): 11.6 nmol/mg; Drug uptake (HeLa [5]): 221 nmol/mg |
| Nc1ncnc2c1ncn2[C@@H]1O[C@H](COC(=O)C[C@@H](N)C(=O)O)[C@@H](O)[C@@H]1O | 3.5 µM | > 10000 µg/mL | 25 µM | > 100 µM | – | – | – | – |
| COC(=O)[C@@H](NP(=O)(OC[C@H]1O[C@@H](n2cnc3c(N)ncnc32)[C@@H](O)[C@@H]1O)Oc1ccccc1)C(C)C (some centres not stated) | – | > 10000 µg/mL | – | – | Stable | Stable | 18 min | – |
| CC(C)[C@@H](N)C(=O)OC[C@H]1O[C@@H](n2cnc3c(N)ncnc32)[C@@H](O)[C@@H]1O | 4.1 µM | > 10000 µg/mL | 8 µM | > 100 µM | 27.6 min | Stable | 615.6 min | fold change (FC) (Caco-2): 7.2; Papp A→B [7]: 0.601 ×10⁻⁶ cm/s |
| CC(C)C[C@H](N)C(=O)OC[C@H]1O[C@@H](n2cnc3c(N)ncnc32)[C@@H](O)[C@@H]1O | 3.3 µM | > 10000 µg/mL | 3 µM | > 100 µM | 3 min | 1.8 min | – | – |
| Nc1ncnc2c1ncn2[C@@H]1O[C@H](CO)[C@@H](O)[C@@H]1O [VIDARABINE] | 6.2 µM | 470 µg/mL (≈ 1.76 mM) | 12.6 µM | – | – | – | – | EC50 (Cowpox virus [9]): 1.4 µM; CC50 [10]: 90 µM; half-life [6]: 15 min; CC50 [11]: > 100 µM; EC50 (Vaccinia virus [12]): 1 µM; half-life [13]: 3 min; Papp A→B [7]: 0.083 ×10⁻⁶ cm/s |
